Measurements taken from ChEMBL document CHEMBL2384971, “Bioactive limonoid and triterpenoid constituents of Turraea pubescens” (J Nat Prod, 2013).

What was measured:
RAW264.7 [1] = assay: Cytotoxicity against mouse RAW264.7 cells at 50 uM by MTT assay; assay type: cell-based; settings: raw264.7, 50 µM
RAW264.7 [2] = assay: Antiinflammatory activity against LPS-stimulated mouse RAW264.7 cells assessed as inhibition of NO production after 18 hrs by Griess method; assay type: functional, cell-based; settings: RAW264.7, 18 h
Outline: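 RAW 264.7 murine macrophages were seeded at 2 × 10^5 cells/well in RPMI 1640 with 10% FBS at 37 °C under 5% CO2 and preincubated for 24 h. Cells were then exposed for 18 h to serial dilutions (top concentration 25 μM; DMSO solutions diluted in medium) plus 1 μg/mL LPS. Supernatants were mixed with Griess reagents A and B in triplicate and read at 570 nm after 5 min.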

HL-60 = assay: Cytotoxicity against human HL60 cells by MTT assay; assay type: functional, cell-based
Artemia salina [3] = assay: Toxicity in brine shrimp larva assessed as corrected mortality at 100 ppm after 24 hrs by microscopic analysis relative to control; assay type: functional
Outline: (§1)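 Artemia salina larvae tested by a microwell method. Corrected mortality was derived from treatment-group mortality (Mt) against vehicle-control-group mortality (Mc).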

Artemia salina [4] = assay: Toxicity in brine shrimp larva assessed as corrected mortality at 10 ppm after 24 hrs by microscopic analysis relative to control; assay type: functional; outline: as §1
Artemia salina [5] = assay: Toxicity in brine shrimp larva assessed as corrected mortality at 50 ppm after 24 hrs by microscopic analysis relative to control; assay type: functional; outline: as §1

SMILES | Activity (RAW264.7 [1]) | IC50 (RAW264.7 [2]) [µM] | IC50 (HL-60) [µM] | mortality at 100 ppm (Artemia salina [3]) [%] | mortality at 10 ppm (Artemia salina [4]) [%] | mortality at 50 ppm (Artemia salina [5]) [%]
C=C1[C@@H]([C@@]2(C)C=CC(=O)C(C)(C)[C@@H]2CC(=O)OC)[C@@H](OC(C)=O)[C@H](OC(=O)C(C)C)[C@@]2(C)[C@H](c3ccoc3)C[C@H]3O[C@]132 | Non-toxic | > 20 | < 10 | – | – | –
C/C=C(\C)C(=O)O[C@H]1C[C@@H](OC(=O)CC)[C@@]2(C(=O)OC)CO[C@H]3[C@H]4O[C@]5(C)[C@H]6C[C@H](OC7OC=C[C@@]76O)[C@]5(O)[C@@]4(C)C4[C@]1(CO[C@]4(O)C(=O)OC)[C@@H]32 (some centres not stated) | Non-toxic | > 20 | < 10 | – | – | –
C=C1[C@@H]([C@@]2(C)C=CC(=O)C(C)(C)[C@@H]2CC(=O)OC)[C@@H](OC(C)=O)[C@H](OC(C)=O)[C@@]2(C)[C@H](C3=CC(O)OC3=O)C[C@H]3O[C@]132 (some centres not stated) | Non-toxic | > 20 | < 10 | < 50 | – | –
C[C@@H](C[C@@H](O)[C@H](O)C(C)(C)O)[C@@H]1CC[C@]2(C)C3=CC[C@H]4C(C)(C)[C@@H](O)CC[C@]4(C)[C@H]3CC[C@@]12C | Non-toxic | > 20 | < 10 | – | – | –
C=C1[C@@H]([C@@]2(C)C=CC(=O)C(C)(C)[C@@H]2CC(=O)OC)[C@@H](OC(C)=O)[C@H](OC(=O)C(C)C)[C@@]2(C)[C@H](C(=O)O)C[C@H]3O[C@]132 [TURRAPUBESIC ACID B] | Non-toxic | > 20 | < 10 | – | – | –
C=C1[C@@H]([C@@]2(C)C=CC(=O)C(C)(C)[C@@H]2CC(=O)OC)[C@@H](OC(C)=O)[C@H](OC(=O)C(C)CC)[C@@]2(C)[C@H](c3ccoc3)C[C@H]3O[C@]132 (some centres not stated) | Non-toxic | > 20 | < 10 | – | – | –
CO[C@@H]1O[C@@H]([C@@H]2OC2(C)C)C[C@H]1[C@@H]1CCC2[C@]3(C)[C@H](O)C[C@H]4C(C)(C)C(=O)C=C[C@]4(C)[C@H]3CC[C@]21C (some centres not stated) | Non-toxic | > 20 | < 10 | – | – | –
CC(=O)O[C@H]1C[C@@H]2[C@@]3(C)CCC(=O)C(C)(C)[C@@H]3C[C@@H](O)[C@@]2(C)C2=CC[C@@H](c3ccoc3)[C@@]21C [MZIKONONE] | Non-toxic | > 20 | < 10 | 76.4 | 0 | 36.9
C=C1[C@@H]([C@@]2(C)C=CC(=O)C(C)(C)[C@@H]2CC(=O)OC)[C@@H](OC(C)=O)[C@H](OC(=O)Cc2ccccc2)[C@@]2(C)[C@H](C3=CC(=O)OC3O)C[C@H]3O[C@]132 (some centres not stated) [TURRAPUBESIN E] | Non-toxic | > 20 | < 10 | < 50 | – | –
C=C1C2=CC[C@H](c3ccoc3)[C@]2(C)[C@@H](OC(C)=O)[C@H](OC(C)=O)[C@@H]1[C@@]1(C)C=CC(=O)C(C)(C)[C@@H]1CC(=O)OC [TURRAFLORIN A] | Non-toxic | 15.4 | < 10 | < 50 | – | –
C=C1[C@@H]([C@@]2(C)C=CC(=O)C(C)(C)[C@@H]2CC(=O)OC)[C@@H](OC(C)=O)[C@H](OC(=O)C(C)C)[C@@]2(C)[C@H](C3=CC(O)OC3=O)C[C@H]3O[C@]132 (some centres not stated) [TURRAPUBIN H] | Non-toxic | > 20 | < 10 | < 50 | – | –
CCC(=O)O[C@@H]1C[C@H](OC(C)=O)[C@@]2(C)[C@H]3[C@@H](OC[C@]13C)[C@@H](O)[C@@]1(C)C3=CC[C@@H](c4ccoc4)[C@]3(C)CC[C@@H]12 | Non-toxic | 18.5 | < 10 | 75.6 | 0 | 36.3
CCC(=O)O[C@@H]1C[C@H](OC(C)=O)[C@@]2(C)[C@@H]([C@@H](O)[C@@H](OC(C)=O)[C@@]3(C)C4=CC[C@@H](c5ccoc5)[C@]4(C)CC[C@@H]32)C1(C)C | Non-toxic | > 20 | < 10 | – | – | –
CC(=O)O[C@@H]1C[C@H]2C(C)(C)C(=O)C=C[C@]2(C)[C@H]2CC[C@]3(C)C(=CC[C@H]3[C@H]3COC(C)(C)[C@@H](O)[C@H](O)C3)[C@@]21C | Non-toxic | > 20 | < 10 | 69.8 | 0 | 6.7
C/C=C(\C)C(=O)O[C@H]1C[C@@H](OC(=O)CC)[C@@]2(C(=O)OC)CO[C@H]3[C@@H](O)[C@@](C)(C45OC4(C)C4C[C@H]5O[C@@H]5OC=CC45O)C4[C@]1(CO[C@]4(O)C(=O)OC)[C@@H]32 (some centres not stated) | Non-toxic | > 20 | < 10 | – | – | –
CC(=O)O[C@H]1C[C@@H]2[C@@]3(C)C=CC(=O)C(C)(C)[C@@H]3C[C@@H](O)[C@@]2(C)C2=CC[C@@H](c3ccoc3)[C@@]21C | Non-toxic | 11.9 | < 10 | 85 | 20.6 | 83.5
C[C@@H](C[C@@H](O)[C@@H]1OC1(C)C)[C@@H]1CC[C@]2(C)C3=CC[C@H]4C(C)(C)[C@@H](O)CC[C@]4(C)[C@H]3CC[C@@]12C [DIHYDRONILOTICIN] | Non-toxic | > 20 | < 10 | – | – | –
C=C1[C@@H]([C@@]2(C)C=CC(=O)C(C)(C)[C@@H]2CC(=O)OC)[C@@H](OC(C)=O)[C@H](OC(C)=O)[C@@]2(C)[C@H](c3ccoc3)C[C@H]3O[C@]132 | Non-toxic | > 20 | < 10 | < 50 | – | –
C=C1[C@@H]2[C@@H](O[C@H]3CC(=O)C(C)(C)[C@H](CC(=O)OC)[C@]32C)[C@H](OC(C)=O)[C@@]2(C)[C@H](c3ccoc3)C[C@H]3O[C@]132 [TURRAPUBIN D] | Non-toxic | > 20 | < 10 | – | – | –
CO[C@H]1O[C@@H]([C@@H]2OC2(C)C)C[C@H]1[C@@H]1CC=C2[C@]3(C)[C@H](O)C[C@H]4C(C)(C)C(=O)C=C[C@]4(C)[C@H]3CC[C@]21C | Non-toxic | 17.4 | < 10 | – | – | –
C/C=C(\C)C(=O)O[C@H]1C[C@@H](OC(C)=O)[C@@]2(C(=O)OC)CO[C@H]3[C@@H](O)[C@@](C)([C@]45O[C@@]4(C)[C@@H]4C[C@H]5O[C@@H]5OC=C[C@@]54O)[C@H]4[C@]1(CO[C@]4(O)C(=O)OC)[C@@H]32 [AZADIRACHTIN A] | Non-toxic | > 20 | < 10 | 81.7 | 12.5 | 59.6
CC(=O)O[C@@H]1[C@H](O)[C@H]2C(C)(C)C(=O)C=C[C@]2(C)[C@H]2CC[C@]3(C)C(=CC[C@H]3c3ccoc3)[C@]12C [NIMONOL] | Non-toxic | > 20 | < 10 | – | – | –
C=C1[C@@H]([C@@]2(C)[C@H](OC(C)=O)CC(=O)C(C)(C)[C@@H]2CC(=O)OC)[C@@H](OC(C)=O)[C@H](OC(C)=O)[C@@]2(C)[C@H](c3ccoc3)C[C@H]3O[C@]132 [TURRAPUBIN A] | Non-toxic | > 20 | < 10 | 54.7 | 0 | 0.8
C=C1[C@@H]([C@@]2(C)[C@H](OC(C)=O)CC(=O)C(C)(C)[C@@H]2CC(=O)OC)[C@@H](OC(C)=O)[C@H](OC(=O)C(C)C)[C@@]2(C)[C@H](c3ccoc3)C[C@H]3O[C@]132 | Non-toxic | > 20 | < 10 | 81.7 | 60.8 | 61.8
C=C1[C@@H]([C@@]2(C)C=CC(=O)C(C)(C)[C@@H]2CC(=O)OC)[C@@H](OC(C)=O)[C@H](O)[C@@]2(C)[C@H](c3ccoc3)C[C@H]3O[C@]132 [TURRAPUBIN E] | Non-toxic | > 20 | < 10 | < 50 | – | –
